PAD4 FP inh = inhibitors of human PAD4. hit rate 0.41% among 330,000. recombinant PAD4, RCA probe fluorescence polarization. inhibition, % at 6.36 µM. AID 485272;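 active = percent inhibition above a cutoff equal to the mean of all tested compounds plus 3 SD, cut at about 15% in these data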;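 also: 0% = PAD4 with RCA probe and DMSO and 100% = probe without PAD4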
HTRA1 inh = inhibitors of human serine peptidase HTRA1. Q92743. recombinant HTRA1, FP-rhodamine activity-based probe, fluorescence polarization. inhibition, % at 5.96 µM. hit rate 0.5% among 340,000; in the data active = inhibition above about 36%;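 also: 0% = enzyme with DMSO and 100% = wells lacking enzyme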
ABHD4 inh = inhibits mouse alpha/beta hydrolase domain 4; inhibition, % at 8.92 µM; hit rate 0.54% among 370,000; purified mABHD4, FP-Rh probe fluorescence polarization; AID 720543;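 active = inhibition exceeding the mean over every tested compound plus 3 SD, cut at about 30% in these data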;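 also: 0% = plate median of compound wells and 100% = S159A mutant with DMSO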
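System: mouse ABHD4 enzyme, wild type / Medium: HEPES pH 7.0, NaCl, Pluronic buffer / Reagent: FP-Rh activity-based fluorescent probe / Control set: S159A mutant high control, sample median low control / Detection: fluorescence polarization with parallel and perpendicular emission, 525/598 nm / Schedule: 45 min + 60 min at 25 °C / Compound dosing: 8.92 µM, single dose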
SIAE primary = human SIAE inhibition, primary screen | inhibition, % at 9.66 µM | hit rate 0.69% among 370,000 | SIAE FP-Rh probe binding, fluorescence polarization;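 active = inhibition above a cutoff: mean of compounds within the control limits plus 3 SD of those, cut at about 17% in these data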;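 also: 0% = plate median of compound wells and 100% = probe without SIAE protein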
Target sequence (Q9HAT2 whole entry, looked up): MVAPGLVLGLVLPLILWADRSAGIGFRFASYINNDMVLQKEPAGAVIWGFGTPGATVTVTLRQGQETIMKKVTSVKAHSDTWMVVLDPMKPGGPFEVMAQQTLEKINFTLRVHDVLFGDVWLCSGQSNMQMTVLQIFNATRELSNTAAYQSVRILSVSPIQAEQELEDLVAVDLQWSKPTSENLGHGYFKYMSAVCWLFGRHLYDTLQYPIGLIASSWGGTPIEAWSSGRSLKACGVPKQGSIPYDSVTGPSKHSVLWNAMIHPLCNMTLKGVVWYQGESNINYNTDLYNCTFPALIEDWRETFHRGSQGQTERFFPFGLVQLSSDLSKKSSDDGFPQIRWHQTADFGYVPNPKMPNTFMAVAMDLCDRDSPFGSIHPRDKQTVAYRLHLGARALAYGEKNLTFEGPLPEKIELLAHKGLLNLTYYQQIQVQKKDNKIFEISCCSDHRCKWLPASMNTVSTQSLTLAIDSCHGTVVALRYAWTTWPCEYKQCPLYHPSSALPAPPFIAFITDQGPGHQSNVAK
TCR-CD3 inh = blocks the human TCR-CD3 interaction; TAMRA-labeled TCR probe fluorescence, biochemical; inhibition, % at 9.4 µM; hit rate 0.37% among 360,000; AID 651800; in the data active = inhibition above about 19%;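 also: recombinant mutant TCR 2C K166C tagged with TAMRA read by polarization; 0% = receptor in buffer alone and 100% = receptor with positive control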
PRMT1 inh = inhibitors of human PRMT1; Q99873; recombinant PRMT1, activity-based probe fluorescence polarization; inhibition, % at 2.79 µM; hit rate 1.3% among 370,000; AID 652257;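 active = inhibition above about 21% made by adding two undisclosed values, limit read from the data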
PRMT1 inh conf = PRMT1 (human) inhibition, FP confirmation; shares compounds with PRMT1 inh; recombinant His-PRMT1, activity-based probe fluorescence polarization; hit rate 42% among 3,300; inhibition, % at 2.79 µM; AID 687036;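 active = mean inhibition across replicates above the hit cutoff derived for the earlier primary screen, cut at about 22% in these data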
* marks the source's active call; other numbers are inactive results; / = no result given; + = active, no number. Shown are actives, neighbours in structure and some others; about 2.9% of the full set was active somewhere.

SMILES	PAD4 FP inh	HTRA1 inh	ABHD4 inh	SIAE primary	TCR-CD3 inh	PRMT1 inh	PRMT1 inh conf
Cc1ccc(NC(=S)c2nc3ccccc3s2)cc1	-0.9	-3.5	1.8	3.0	-2.7	1.1	/
O=C1/C(=C/c2cccnc2)Sc2ccccc21	3.6	-3.9	-6.5	-10.8	-14.8	46.5*	11.9
CCOC(=O)c1sc(=S)n(CC)c1N	0.7	0.3	-4.5	3.9	7.0	0.2	/
O=C(CCc1c[nH]c2ccccc12)Nc1ccc(S(=O)(=O)Nc2ncccn2)cc1	-1.0	-1.0	2.4	11.2	-4.4	3.1	/
Nc1[nH]c(C(=O)c2ccccc2)c(-c2ccccn2)c1C(=O)c1c[nH]c2ccc(Br)cc12	/	/	-6.3	-12.6	/	27.3*	2.0
Cc1ccc(-n2c(N)c(C(=O)N3CCCCC3)sc2=S)cc1	-2.9	0.4	-3.7	12.7	-1.6	4.7	/
Cc1cc(NC(=O)COc2cc(F)cc(F)c2)n(-c2ccccc2)n1	/	/	-5.3	6.3	/	1.2	/
S=c1[nH]nc(-c2cc(-c3ccccc3)n[nH]2)n1/N=C/c1cccs1	7.4	-5.6	-2.7	4.5	-5.2	27.7*	30.9*
COc1ccc(C(C)=O)cc1COC(=O)C1CCN(C(=O)c2ccc(Cl)cc2)CC1	-1.2	-11.3	7.2	5.1	7.3	+	5.4
CC(=O)Nc1sc2c(c1C#N)CCC2	-2.4	4.5	2.0	9.0	5.0	-1.0	/
Cc1cccc2sc(N(CCCN(C)C)C(=O)c3ccc4ncsc4c3)nc12	8.2	-2.3	8.6	0.5	-0.4	29.1*	10.7
CCCCCCC12C(=Cc3cc(C)ccc31)c1ccccc1C(CC(=O)NCc1ccccc1)N2C(=O)OC (centres undefined)	/	/	-11.1	2.0	-5.1	5.3	/
COc1ccc(C(=O)Cn2c(NCCCO)nc3ccccc32)cc1OC	-2.8	0.4	6.5	12.0	-0.1	47.5*	6.3
Cc1ccc(C=Nn2c(-c3n[nH]c4c3CCC4)n[nH]c2=S)s1	/	/	-4.2	3.0	/	29.4*	4.4
O=C(O)CCN1C(=O)/C(=C2\C(=O)N(Cc3ccccc3Cl)c3ccccc32)SC1=S	/	2.5	4.7	11.6	3.5	-0.2	/
CCOC(=O)C1=C(c2ccccc2)N=C2SCC(=O)N2C1c1ccc(OCC)c(OCC)c1 (centres undefined)	-1.6	-2.8	-4.0	3.0	-2.9	-2.0	/
COc1ccc(-n2c(SCc3nc4ccccc4[nH]3)nc3ccccc3c2=O)cc1	/	/	1.1	-21.9	/	1.9	/
CCCc1cc(=O)[nH]c(SCC(=O)Nc2ccc(N3CCCCC3)cc2)n1	1.7	8.2	8.3	5.9	3.7	49.3*	-0.6
O=c1cc(CSc2ccccc2)[nH]c2ccccc12	-4.4	0.8	2.6	0.9	7.1	-4.6	/
COc1ccc(CNCC#CC2=CCCCC2)c(OC)c1	/	/	10.1	-2.3	/	3.6	/
CCOC(=O)C1=C(C)N=c2s/c(=C/c3ccc(OCC(=O)O)cc3)c(=O)n2C1c1ccc(F)cc1 (centres undefined)	10.8	-29.8	-44.7	-16.2	9.2	36.7*	10.7
O=C(CCN1CCOCC1)c1ccc(N2CCCCC2)cc1	-1.1	1.2	-42.8	-17.6	-6.2	27.9*	-5.0
Oc1ccc(CNc2ccccc2F)c2cccnc12	0.2	10.0	-1.9	9.0	-0.9	4.8	/
Nn1c(SCC(=O)Nc2nccs2)nnc1-c1cc(-c2ccc(F)cc2)n[nH]1	/	/	3.6	3.1	/	-3.1	/
CCCCCCCCN1C(=O)[C@@H](CC(=O)NCc2ccc(C)o2)C[C@@]2(C(=O)OC)C1=C[C@H](COCc1ccccc1)O[C@@H]2C	/	/	4.5	4.8	/	16.3	/
SMILES	PAD4 FP inh	HTRA1 inh	ABHD4 inh	SIAE primary	TCR-CD3 inh	PRMT1 inh	PRMT1 inh conf
CC(C)[C@H](NC(=O)CC1CCCC1)C(=O)N1CCC[C@H]1C(=O)NCc1ccccc1	/	/	-2.8	-3.4	-1.1	-3.1	/
CN1CCCN(C(=O)C2CCCN(C(=O)c3ccc4c(c3)NC(=O)CS4)C2)CC1 (centres undefined)	/	/	1.7	1.6	/	-2.5	/
CCOc1ccc(C2C(C(=O)Nc3ccccc3)=C(C)N=c3s/c(=C/c4cccc(OCC(=O)O)c4)c(=O)n32)cc1 (centres undefined)	2.7	-41.0	-41.9	-33.8	1.4	24.8*	1.0
COc1ccccc1Cc1c(-c2ccco2)nc2ccc(Cl)cn12	/	/	7.8	1.7	1.7	28.4*	12.6
CCOC(=O)N1CCN(C(=O)C[C@H]2C[C@@]3(C(=O)OC)C(=C[C@H](C(C)C)O[C@@H]3C3CC3)N(Cc3ccc(Cl)cc3Cl)C2=O)CC1	/	/	-18.0	0.2	/	-5.5	/
C[C@H](CO)N1C[C@H](C)[C@H](CN(C)S(=O)(=O)c2cccc(F)c2)OCc2ccccc2-c2c(n(C)c3ccccc23)C1=O	/	-41.1	2.3	5.9	-5.9	33.8*	-0.6
Cc1c(O)ccc2c(CN3CCN(Cc4ccccc4)CC3)cc(=O)oc12	-3.5	-0.2	-2.5	4.0	2.1	1.0	/
COc1ccc(C=Cc2ccc3ccccc3n2)c(OC)c1	/	-12.7	15.3	9.2	8.9	147.1*	7.1
O=C(NCSc1ccncn1)c1ccccc1	1.3	-0.8	7.4	5.1	2.5	49.4*	9.2
CCCCCC[C@@H](CC)CN(C(=O)Oc1ccccc1)c1ccccc1	/	/	-5.0	1.2	/	7.1	/
CC(C)N=C1SC(CC(=O)Nc2ccccc2)C(=O)N1C(C)C (centres undefined)	0.3	-6.3	-2.9	-0.1	6.9	61.2*	0.8
COc1ccc(OC)c(CN(CC(F)(F)F)S(=O)(=O)c2ccccc2Br)c1	/	/	-4.0	-7.8	0.4	-1.5	/
Nc1ccc(N2CCCC2)c(S(=O)(=O)Nc2cccc(C(F)(F)F)c2)c1	-4.9	18.6	22.8	14.6	-0.1	47.0*	6.8
CCOC(=O)NC1(NCc2ccccc2)Oc2ccccc2O1	-2.9	10.7	23.4	2.3	1.3	26.4*	4.8
N#CCC[C@H]1CC[C@]2(CCCN(C(=O)c3ccccc3)C2)O1	/	/	-13.1	-1.8	/	2.8	/
COC(=O)[C@]12C[C@H](CC(=O)NCc3ccc(C)o3)C(=O)N(Cc3ccc4c(c3)OCO4)C1=C[C@H](COCc1ccccc1)O[C@@H]2C	/	/	0.1	-1.2	7.9	-2.0	/
COCc1cn(-c2ccc3c(c2)[C@@]2(CC(=O)N(C)C2c2ccccc2)C(=O)N3CC(C)C)nn1 (some centres undefined)	/	/	2.6	-57.9	/	-5.2	/
CCCCOc1ccc(C(=O)NC2CCCCN(Cc3cccc(C(F)(F)F)c3)C2=O)cc1 (centres undefined)	/	/	-15.3	-7.6	/	5.0	/
COC(=O)[C@]12C=CCN1[C@@H](c1ccc(OC)c(OC)c1)c1c(c3ccccc3n1S(=O)(=O)c1ccc(C)cc1)C2	/	/	-28.1	-30.9	/	5.9	/
Cc1ccc(-n2c(N)c(C(=O)N3CCN(C)CC3)sc2=S)cc1	-4.3	0.7	1.3	4.7	-4.6	85.9*	71.0*
